Assay outcomes (PubChem BioAssay)
APJ agonist: agonists of human APJ apelin receptor; P35414; activation, % at 20 µM; CHO-K1 APJ PathHunter beta-arrestin, luminescence; 0% DMSO wells, 100% apelin; 0.11% of 330,000 active;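 active = activation more than six SD over the plate average, tested at 20 µM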
Target sequence (P35414 whole entry, looked up): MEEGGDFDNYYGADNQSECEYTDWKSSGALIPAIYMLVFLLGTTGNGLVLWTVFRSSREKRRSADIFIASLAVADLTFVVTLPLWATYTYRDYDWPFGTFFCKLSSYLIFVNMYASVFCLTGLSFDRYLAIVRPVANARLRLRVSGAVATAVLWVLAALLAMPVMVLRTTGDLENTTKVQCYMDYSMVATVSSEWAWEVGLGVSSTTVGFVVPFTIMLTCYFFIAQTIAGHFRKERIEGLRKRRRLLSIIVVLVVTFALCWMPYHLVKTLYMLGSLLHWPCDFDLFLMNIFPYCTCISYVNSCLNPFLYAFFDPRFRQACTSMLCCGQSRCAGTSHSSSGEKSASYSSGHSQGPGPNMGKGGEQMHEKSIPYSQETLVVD
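Test system – PathHunter CHO-K1 APJ (AGTRL-1) beta-arrestin reporter cells · Input – 1000 cells/well · Compound – single test compound dose, 20 µM final, 1% DMSO · Times – compound stimulation 90 min at 25 °C, detection 60 min · Technique – beta-gal luminescence · Read-out basis – APJ–arrestin association signal · Control set – negative DMSO alone, positive Apelin-13 at 10 nM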
EBI2 block: blocks human EBI2 receptor beta-arrestin signaling | P32249 | EBI2 beta-arrestin recruitment, luminescence, 7a,25-OHC stimulated | inhibition, % at 5 µM | 0.81% of 360,000 active; in the data active = inhibition above about 38%;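 note: enzyme fragment complementation signal reports receptor beta-arrestin coupling in cells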
APJ antagonist: APJ receptor antagonism; P35414; 0.32% of 330,000 active; inhibition, % at 20 µM; CHO-K1 APJ beta-arrestin complementation, luminescence;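 active = inhibition above about 40% at 20 µM, limit read from the data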;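 note: cells challenged with 10 nM apelin-13 agonist together with compound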
CXCR6 block: blocks human CXCR6 beta-arrestin recruitment | CHO-K1 PathHunter CXCR6 beta-arrestin, luminescence | O00574 | AID 602244 | 0.36% of 360,000 active | inhibition, % at 20 µM; in the data active = inhibition above about 34%, passing the limit was not always enough;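 note: antagonist mode with CXCL16 agonist at 10 nM final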
m5-HT2A agonist: mouse HTR2A agonism via beta-arrestin recruitment; CHO-K1 mHTR2A beta-arrestin complementation, luminescence; percent of 30 µM serotonin response; activation, % at 7.6 µM; 0.66% of 360,000 active; AID 624169;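 active = activation above a run cutoff, the mean activation of all tested compounds plus 3 SD, cut at about 14% in these data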
CCR6 antagonist: antagonists of human CCR6 receptor; CHO-K1 CCR6 PathHunter beta-arrestin, luminescence, CCL20-stimulated; inhibition, % at 20 µM; 0.49% of 340,000 active; AID 493098;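 active = compounds whose inhibition of the agonist-driven luminescence signal at 20 µM reaches about 50%, limit read from the data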;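 note: cells stimulated with CCL20 at 14 nM final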
CXCR6 antag conf: CXCR6 antagonism confirmation, single concentration; shares compounds with CXCR6 block; 65% of 700 active; CHO-K1 CXCR6 PathHunter beta-arrestin, luminescence; inhibition, % at 20 µM;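 active = mean inhibition over four retests above 40%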;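 note: receptor stimulated with 10 nM CXCL16 agonist; beta-galactosidase fragment complementation upon beta-arrestin recruitment to receptor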
A number is an active result. An excerpt weighted towards active compounds, which were near 2.2% of everything screened.

Results for CCOc1cc(/C=C2\N=C(SCC)SC2=O)cc([N+](=O)[O-])c1OC(C)=O ?
APJ agonist: inactive; EBI2 block: inactive; APJ antagonist: inactive; CXCR6 block: 45; m5-HT2A agonist: inactive; CCR6 antagonist: 55; CXCR6 antag conf: 59

Results for CCNC(=O)C1CCCN(C(=O)c2ccc3c(c2)CCO3)CC1 (centres undefined) ?
EBI2 block: inactive; CXCR6 block: inactive; m5-HT2A agonist: inactive

How did COc1cc(/C=C/C(=O)c2ccc(C)c([N+](=O)[O-])c2)cc(OC)c1O do in these assays?
APJ agonist: inactive; EBI2 block: inactive; APJ antagonist: inactive; CXCR6 block: 43; m5-HT2A agonist: inactive; CCR6 antagonist: 68; CXCR6 antag conf: 55

How did CCN(CC(=O)NC(C)(C)C)C(=O)COc1c(Cl)cc(Cl)c2ccc(C)nc12 do in these assays?
APJ agonist: inactive; EBI2 block: inactive; APJ antagonist: inactive; CXCR6 block: 33; m5-HT2A agonist: inactive; CXCR6 antag conf: inactive

How did Cc1noc(C)c1NC(=O)Nc1cccc2c1O[C@H](CN(C)S(=O)(=O)c1cn(C)cn1)[C@@H](C)CN([C@H](C)CO)C2=O do in these assays?
APJ agonist: inactive; EBI2 block: inactive; APJ antagonist: inactive; CXCR6 block: 45; m5-HT2A agonist: inactive; CCR6 antagonist: inactive; CXCR6 antag conf: inactive

How did Cc1ccc(NC(=O)c2ccc(Cl)c(N3C(=O)C=CC3=O)c2)cc1 do in these assays?
APJ agonist: inactive; EBI2 block: inactive; APJ antagonist: inactive; CXCR6 block: 94; m5-HT2A agonist: inactive; CXCR6 antag conf: inactive

How did O=[N+]([O-])c1ccc(-c2cnc3ccccc3n2)cc1 do in these assays?
APJ agonist: inactive; EBI2 block: inactive; APJ antagonist: inactive; CXCR6 block: inactive; m5-HT2A agonist: inactive; CCR6 antagonist: inactive

Results for COc1cc(/C=N/Nc2nc3ccccc3s2)ccc1OC(=O)c1ccccc1F ?
APJ agonist: inactive; EBI2 block: inactive; APJ antagonist: inactive; CXCR6 block: inactive; m5-HT2A agonist: inactive; CCR6 antagonist: inactive

How did O=C(NCc1ccncc1)C1CCN(S(=O)(=O)c2ccc(F)cc2)CC1 do in these assays?
APJ agonist: inactive; EBI2 block: inactive; APJ antagonist: inactive; CXCR6 block: inactive; m5-HT2A agonist: inactive; CCR6 antagonist: inactive

How did CCC(CC)C(=O)N(C)c1c(C)nc2c(OCc3ccc(C#N)cc3)cccn12 do in these assays?
EBI2 block: inactive; CXCR6 block: inactive; m5-HT2A agonist: inactive

What do the screens show for `CC(=O)N1CCC(C(=O)N2c3ccccc3N=C(c3ccc(C(F)(F)F)cc3)C2C(=O)NC2CCCC2)CC1` (centres undefined)?
EBI2 block: inactive; m5-HT2A agonist: inactive

How did O=C(Nc1nccs1)c1sc2cc(Cl)ccc2c1Cl do in these assays?
APJ agonist: inactive; EBI2 block: inactive; APJ antagonist: inactive; CXCR6 block: 67; m5-HT2A agonist: inactive; CCR6 antagonist: 73; CXCR6 antag conf: 76

Results for COc1ccc(NC(=O)C(C2CC2)n2c(=O)c(-c3ccccc3)nc3ccccc32)cc1 (centres undefined) ?
EBI2 block: inactive; m5-HT2A agonist: inactive

How did O=C(NC(=S)Nc1ccccc1O)c1cncc(Br)c1 do in these assays?
APJ agonist: inactive; EBI2 block: inactive; APJ antagonist: inactive; CXCR6 block: 47; m5-HT2A agonist: inactive; CCR6 antagonist: 66; CXCR6 antag conf: 48

Results for CN(C)CCCN(C(=O)CCS(=O)(=O)c1ccccc1)c1nc2cc3c(cc2s1)OCO3 ?
APJ agonist: inactive; EBI2 block: 42; APJ antagonist: inactive; CXCR6 block: 40; m5-HT2A agonist: inactive; CCR6 antagonist: 50; CXCR6 antag conf: 57

What do the screens show for `COc1ccc(-c2ccc3c(c2)O[C@H](CN(C)C(=O)Nc2ccccc2F)[C@@H](C)CN([C@H](C)CO)S3(=O)=O)cc1`?
EBI2 block: inactive; CXCR6 block: inactive; m5-HT2A agonist: inactive

Results for CC(C)(C)n1nnnc1C(c1ccccc1)N1CCN(C/C=C/c2ccccc2)CC1 (centres undefined) ?
EBI2 block: inactive; CXCR6 block: inactive; m5-HT2A agonist: inactive

What do the screens show for `Cc1ccc2c(c1)C1CN(C)CCC1N2C(=S)NC(=O)c1ccc(Br)cc1` (centres undefined)?
APJ agonist: inactive; EBI2 block: inactive; APJ antagonist: inactive; CXCR6 block: 44; m5-HT2A agonist: inactive; CCR6 antagonist: 56; CXCR6 antag conf: 67

How did NC1=NC(=O)/C(=C/c2ccc(Br)cc2)S1 do in these assays?
APJ agonist: inactive; EBI2 block: inactive; APJ antagonist: inactive; CXCR6 block: inactive; m5-HT2A agonist: inactive; CCR6 antagonist: inactive

How did CCOc1cc(/C=C2\N=C(SC)SC2=O)cc([N+](=O)[O-])c1OC(C)=O do in these assays?
APJ agonist: inactive; EBI2 block: inactive; APJ antagonist: inactive; CXCR6 block: 42; m5-HT2A agonist: inactive; CCR6 antagonist: inactive; CXCR6 antag conf: 40

How did COC(=O)[C@@]12C[C@@H](CC(=O)NCCc3ccccc3OC)C(=O)N(Cc3cccc4ccccc34)C1=CCC(C)(C)C2 do in these assays?
EBI2 block: inactive; m5-HT2A agonist: inactive

How did CC1=C(CC/C(C)=N/NC(N)=S)C(C)(C)CCC1 do in these assays?
APJ agonist: inactive; EBI2 block: inactive; APJ antagonist: inactive; CXCR6 block: 46; m5-HT2A agonist: inactive; CCR6 antagonist: inactive; CXCR6 antag conf: inactive

How did CCOC(=O)c1c(C)oc2c1c(C=NCc1ccccn1)c(O)c1ccccc12 do in these assays?
EBI2 block: inactive; CXCR6 block: 98; m5-HT2A agonist: inactive; CCR6 antagonist: 77; CXCR6 antag conf: 64

Results for O=C(CC(=O)c1cc(Cl)ccc1O)c1ccccc1 ?
APJ agonist: inactive; EBI2 block: inactive; APJ antagonist: inactive; CXCR6 block: inactive; m5-HT2A agonist: inactive; CCR6 antagonist: inactive

What do the screens show for `CC(C)CC1C(=O)N(Cc2cn(CCC3OCCCO3)nn2)CCS(=O)(=O)N1Cc1ccc(-c2ccc(Cl)c(Cl)c2)cc1` (centres undefined)?
EBI2 block: inactive; CXCR6 block: inactive; m5-HT2A agonist: inactive

What do the screens show for `Cc1ccn2c(Nc3ccccc3C)c(-c3ccccn3)nc2c1`?
APJ agonist: inactive; EBI2 block: inactive; APJ antagonist: inactive; CXCR6 block: inactive; m5-HT2A agonist: inactive; CCR6 antagonist: inactive

How did Cc1ccc(O)c(C(=O)CC(=O)c2ccc(Cl)cc2)c1 do in these assays?
EBI2 block: inactive; CXCR6 block: 42; m5-HT2A agonist: inactive; CCR6 antagonist: 65; CXCR6 antag conf: 45

How did COc1ccc(OC)c(NC(=O)Nc2nc(C(N)CCc3ccccc3)cs2)c1 (centres undefined) do in these assays?
EBI2 block: inactive; CXCR6 block: inactive; m5-HT2A agonist: inactive
